Source: PubChem BioAssay
PREPL inh: PREPL enzyme inhibitors, primary screen, biochemical, fluorescence polarization; 0.68% of 320,000 active; inhibition, % at 5.96 µM; Prolyl endopeptidase-like (Homo sapiens), Q4J6C6; recombinant PREPL, fluorescence polarization activity-based probe; in the data active means inhibition above about 43%;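 further: 0% = enzyme with DMSO and 100% = wells lacking enzyme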
UBC13 polyUb: UBC13 polyubiquitin chain formation inhibitors, primary screen, biochemical, TR-FRET, uHTS; 0.47% of 330,000 active; Ubiquitin-conjugating enzyme E2 N (Homo sapiens), P61088; AID 485273, 2010; inhibition, % at 20 µM; in the data active means inhibition above about 45%, passing the limit was not always enough; inconclusive means no clear call, values can overlap the other calls
MEKK2 WT-MEK5: modulators of MEK5 binding to wildtype MEKK2, primary screen, biochemical, multiplex bead flow cytometry, Alexa488-MEK5 | Mitogen-activated protein kinase kinase kinase 2 (Homo sapiens), Q9Y2U5 | 1.1% of 290,000 active | binding response (% of control), % at 10 µM | Alexa488-MEK5 binding to MEKK2 WT; actives lie on both sides; in the data active means binding response below about 67% or above about 130%; inconclusive means no clear call, values can overlap the other calls; inactive means in between
Apaf-1 inh: inhibitors of human Apaf-1 apoptosome, primary screen, biochemical, DEVD-Rh110 fluorescence, uHTS; Apoptotic protease-activating factor 1 (Homo sapiens), O14727; reconstituted apoptosome caspase-3 activity; inhibition, % at 20 µM; 0.71% of 330,000 active; AID 489030, 2010; active means inhibition of at least 40% at 20 µM;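 further: plate controls were DMSO wells for no effect and DEVD-CHO caspase inhibitor wells for full effect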
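Assay system – apoptosome proteins · Medium – Hepes buffer, pH 7.5 · Also added – cytochrome c with DEVD-Rh110 · Timing – 30 min compound preincubation, 50 min activation, room temperature · Detection – Rh110 fluorescence, excitation 480 nm, emission 540 nm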
MEKK3 PB1 HTS: modulators of MEKK3-MEK5 PB1 binding, primary screen, biochemical, wildtype MEKK3, multiplex bead flow cytometry, Alexa488-MEK5; bead-based flow cytometry, Alexa488-MEK5 binding to MEKK3; actives lie on both sides; 0 = blocked by unlabeled MEK5, 100 = vehicle; binding response (% of control), % at 10 µM; 1.4% of 290,000 active;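 active means binding response more than 3 SD above or below the average of its plate-row segment, actives on both sides; inconclusive means wells at one plate position flagged as instrument error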;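 further: Alexa488 bead fluorescence after subtracting the streptavidin-only scavenger bead signal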
MEKK2 mut-MEK5: MEK5 binding signal on mutant MEKK2 PB1, primary screen, biochemical, multiplex bead flow cytometry, Alexa488-MEK5. Alexa488-MEK5 binding to MEKK2 mutant. percent response, % at 10 µM. 0.35% of 290,000 active. AID 1530, 2009; in the data active means percent response above about 24%, passing the limit was not always enough
MEKK2wt confirm: modulators of MEK5 binding to wildtype MEKK2, confirmation, biochemical, single concentration, multiplex bead flow cytometry. AID 1892, 2009. 2.4% of 5,900 active. shares compounds with MEKK3 PB1 HTS. Alexa488-MEK5 binding to MEKK2 WT; actives lie on both sides. binding response (% of control), % at 10 µM; in the data active means binding response below about 16% or above about 210%; inactive means in between
MEKK2mut confirm: mutant MEKK2 PB1-MEK5 binding signal retest – biochemical, single concentration, multiplex bead flow cytometry, confirmation. shares compounds with MEKK3 PB1 HTS. Alexa488-MEK5 binding to MEKK2 mutant. percent response, % at 10 µM. 2% of 5,900 active. AID 1893, 2009; in the data active means percent response mostly above about 71%, no sharp cut-off; inactive means mostly below about 38%;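 further: higher means compound restores mutant binding toward wildtype level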
MEKK3-MEK5 inh: MEKK3 wild-type PB1 binding to MEK5, inhibitors, confirmation, biochemical, bead multiplex flow cytometry, single concentration, wildtype; shares compounds with MEKK3 PB1 HTS; binding response (% of control), % at 10 µM; Alexa488-MEK5 binding to MEKK3; hits give low values; 1.8% of 5,900 active; AID 1894, 2009;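 active means binding response below 72% of control, or above a set upper limit, though filed actives all read lower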;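 further: 100% = DMSO only wells and 0% = binding blocked by excess unlabeled MEK5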
An asterisk follows results filed as active; ? = inconclusive; . = no result given; [ ] = dose if it differs, or a comment. Only some compounds are listed: those with a hit (about 3.1% of all), similar ones and a draw of the others.

SMILES	PREPL inh	UBC13 polyUb	MEKK2 WT-MEK5	Apaf-1 inh	MEKK3 PB1 HTS	MEKK2 mut-MEK5	MEKK2wt confirm	MEKK2mut confirm	MEKK3-MEK5 inh
COc1ccc(CNC(=O)CNC(=O)c2ccc(Br)o2)cc1OC	4	-11	107	-6	107	15	.	.	.
Cc1occc1C(=O)N(Cc1nc(-c2ccccc2)no1)C(C)C	4	-1	101	0	100	2	.	.	.
COc1ccc(NC(=O)CCC(=O)c2cc(C)sc2C)cc1	.	-4	.	8	.	.	.	.	.
CC(=O)OCCCNc1cc(Sc2ccc(Cl)cc2)c2nonc2c1[N+](=O)[O-]	6	.	104	.	132*	0	95	0	95
CCN(C(=O)c1cn(C)c(=O)c2cc(OC)c(OC)cc12)c1ccccc1C	-4	-2	101	1	100	2	.	.	.
CC1CCCCC1NC(=O)c1ccc(CNc2c(N3CCCC3)c(=O)c2=O)cc1 (centres undefined)	1	-4	95	5	93	-7	.	.	.
CCOc1cc(N2CCCC2)ccc1[N+](=O)[O-]	-1	-24	107	-3	133*	2	101	-6	103
COc1ccc(Cl)cc1N(CC(=O)N1CCN(Cc2ccccc2)CC1)S(C)(=O)=O	12	7	112	7	125*	5	106	0	102
O=C(OCc1nc2ccccc2s1)c1ccco1	-13	6	105	-11	101	3	.	.	.
CC1CCC(NC(=O)c2ccc(/C=C3\Oc4ccccc4N(C)C3=O)cc2)CC1 (centres undefined)	.	.	111	.	139*	2	99	2	102
COc1cc(CCCN2C(=S)NC[C@@H]2c2ccccc2)cc(OC)c1OC	-4	11	97	2	80*[inhibitor]	0	107	9	108
O=C(CCN1C(=O)c2cccc3cccc(c23)C1=O)NC1CCS(=O)(=O)C1 (centres undefined)	1	2	95	-6	93	0	.	.	.
C[C@@H]1CN([C@H](C)CO)C(=O)c2cc(NC(=O)Cc3ccccc3)ccc2O[C@H]1CN(C)Cc1ccc(Oc2ccccc2)cc1	22	16	.	38	.	.	.	.	.
CCCn1c(C(O)c2cc(OC)c(OC)c(OC)c2)nc2ccccc21 (centres undefined)	1	-3	107	-4	90	1	.	.	.
COc1ccc(C2NN=C(c3c[nH]c4ccccc34)C2O)cc1 (centres undefined)	9	2	55*	16	93	213*	96	-6	99
O=C(CSc1nc2ncc(Br)cc2[nH]1)c1ccc([N+](=O)[O-])cc1	15	-14	101	5	132*	0	107	1	103
CCc1ccc(C(O)(CNCc2ccccc2)c2ccccc2)cc1 (centres undefined)	.	13	120	10	111	26*	114	9	106
